Data taken from ChEMBL document CHEMBL5104115, “Design, synthesis of novel triptolide-glucose conjugates targeting glucose Transporter-1 and their selective antitumor effect” (Eur J Med Chem, 2022).
Calls of active or inactive are those of the source. The calls are words filed in the database; no cut-off is given here.

Key:
[1] = test system: NCI-H1975; experiment: Antitumor activity against human NCI-H1975 cells xenografted in BALB/c nude mouse assessed as tumor growth inhibition at 15 mg/kg, ip, q3d for 2 weeks relative to control; details: NCI-H1975, 336 h, read-out: TGI
[2] = Octanol-water partition coefficient, logD of the compound in PBS at pH 7.4 by liquid chromatography based mass spectrometric analysis; format: physicochemical
Outline: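 Shake-flask method: 3.0 mg compound dissolved in PBS-saturated n-octanol and rotated 24 h at room temperature. The octanol phase was then mixed with octanol-saturated PBS, rotated another 24 h and centrifuged. Both phases quantified by LC-MS against a standard curve, and log P = log(C octanol/C water).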

[3] = test system: SW-620; experiment: Cytotoxicity against human SW-620 cells incubated for 72 hrs by MTT assay; format: functional, cell-based; details: SW-620, 72 h
Outline: (§1)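 Cells seeded at 4000/well, incubated overnight, then exposed to a range of concentrations, or DMSO vehicle, for 72 h. MTT (5 mg/mL solution) added for 4 h and formazan dissolved in DMSO. Absorbance read at 570 nm, and IC50 derived from the curves. Tumor lines were grown in RPMI 1640; HUVEC, HaCaT and LO2 were grown in DMEM, each with 10% FBS at 37 °C and 5% CO2.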

[4] = test system: MDA-MB-231; experiment: Cytotoxicity against human MDA-MB-231 cells incubated for 72 hrs by MTT assay; format: functional, cell-based; details: MDA-MB-231, 72 h
Outline: as §1

[5] = test system: HCT-116; experiment: Cytotoxicity against human HCT-116 cells incubated for 72 hrs by MTT assay; format: functional, cell-based; details: HCT-116, 72 h
Outline: as §1

[6] = test system: HT-29; experiment: Cytotoxicity against human HT-29 cells incubated for 72 hrs by MTT assay; format: functional, cell-based; details: HT-29, 72 h
Outline: as §1

[7] = test system: NCI-H460; experiment: Cytotoxicity against human NCI-H460 cells incubated for 72 hrs by MTT assay; format: functional, cell-based; details: NCI-H460, 72 h
Outline: as §1

[8] = test system: NCI-H1975; experiment: Cytotoxicity against human NCI-H1975 cells incubated for 72 hrs by MTT assay; format: functional, cell-based; details: NCI-H1975, 72 h
Outline: as §1

[9] = Cytotoxicity against HUVEC incubated for 72 hrs by MTT assay; format: toxicity, cell-based; details: human, HUVEC cells
Outline: as §1

[10] = Cytotoxicity against human L02 cells incubated for 72 hrs by MTT assay; format: toxicity, cell-based
Outline: as §1

[11] = Cytotoxicity against human HaCaT cells incubated for 72 hrs by MTT assay; format: toxicity, cell-based
Outline: as §1

[12] = test system: NCI-H460; experiment: Down regulation of RNA polymerase II in human NCI-H460 cells measured after 48 hrs by Western blotting analysis; format: functional, cell-based
Outline: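 NCI-H460 cells treated for 48 h, harvested by trypsinization and lysed on ice in NP-40 buffer (50 mmol/L Tris pH 8.0, 150 mmol/L NaCl, 1% NP-40). Protein quantified by BCA and resolved by SDS-PAGE. Blots probed for RNA Pol II (1:1000), with GAPDH as loading control, and detected by chemiluminescence.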

[13] = test system: NCI-H460; experiment: Induction of apoptosis in human NCI-H460 cells assessed as viable cells at 0.01 uM measured after 48 hrs by Annexin V-FITC/PI staining method (reference value: 86.4%); format: functional; details: read-out: Activity
[14] = test system: NCI-H460; experiment: Induction of apoptosis in human NCI-H460 cells assessed as early apoptotic cells at 0.01 uM measured after 48 hrs by Annexin V-FITC/PI staining method (reference value: 3.46%); format: functional
[15] = test system: NCI-H460; experiment: Induction of apoptosis in human NCI-H460 cells assessed as late apoptotic cells at 0.01 uM measured after 48 hrs by Annexin V-FITC/PI staining method (reference value: 8.57%); format: functional
[16] = test system: NCI-H460; experiment: Induction of apoptosis in human NCI-H460 cells assessed as necrotic cells at 0.01 uM measured after 48 hrs by Annexin V-FITC/PI staining method (reference value: 1.59%); format: functional
[17] = test system: NCI-H460; experiment: Induction of apoptosis in human NCI-H460 cells assessed as viable cells at 0.1 uM measured after 48 hrs by Annexin V-FITC/PI staining method (reference value: 86.4%); format: functional; details: read-out: Activity
[18] = test system: NCI-H460; experiment: Induction of apoptosis in human NCI-H460 cells assessed as early apoptotic cells at 0.1 uM measured after 48 hrs by Annexin V-FITC/PI staining method (reference value: 3.46%); format: functional
[19] = test system: NCI-H460; experiment: Induction of apoptosis in human NCI-H460 cells assessed as late apoptotic cells at 0.1 uM measured after 48 hrs by Annexin V-FITC/PI staining method (reference value: 8.57%); format: functional
[20] = test system: NCI-H460; experiment: Induction of apoptosis in human NCI-H460 cells assessed as necrotic cells at 0.1 uM measured after 48 hrs by Annexin V-FITC/PI staining method (reference value: 1.59%); format: functional
[21] = test system: NCI-H460; experiment: Induction of apoptosis in human NCI-H460 cells assessed as viable cells at 1 uM measured after 48 hrs by Annexin V-FITC/PI staining method (reference value: 86.4%); format: functional; details: read-out: Activity
[22] = test system: NCI-H460; experiment: Induction of apoptosis in human NCI-H460 cells assessed as early apoptotic cells at 1 uM measured after 48 hrs by Annexin V-FITC/PI staining method (reference value: 3.46%); format: functional
[23] = test system: NCI-H460; experiment: Induction of apoptosis in human NCI-H460 cells assessed as late apoptotic cells at 1 uM measured after 48 hrs by Annexin V-FITC/PI staining method (reference value: 8.57%); format: functional
[24] = test system: NCI-H460; experiment: Induction of apoptosis in human NCI-H460 cells assessed as necrotic cells at 1 uM measured after 48 hrs by Annexin V-FITC/PI staining method (reference value: 1.59%); format: functional
[25] = test system: NCI-H460; experiment: Induction of ROS accumulation in human NCI-H460 cells measured upto 100 nM after 42 to 48 hrs by DCFH-DA staining based flow cytometric analysis; format: functional, cell-based; details: time 42-48 hrs
Outline: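 NCI-H460 cells exposed for 42 h or 48 h, then suspended in 1% BSA DPBS. DCFH-DA (from a 10 mM stock) added and incubated 30 min in the dark, followed by washing. DCF fluorescence taken from flow-cytometry histograms and expressed as percentage relative to untreated control.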

[26] = test system: NCI-H460; experiment: Induction of mitochondrial membrane potential loss in human NCI-H460 cells by flow cytometric analysis; format: functional, cell-based
Outline: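 Treated NCI-H460 cells suspended in 1% BSA DPBS and stained with TMRE (from a 1 mM stock) for 20 min in the dark. Cells then washed and resuspended in 1% BSA DPBS. Relative TMRE fluorescence intensity taken as the readout of membrane potential.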

[27] = Stability in mouse serum measured after 8 hrs by HPLC analysis; format: ADME, cell-free
[28] = Toxicity in BALB/c nude mouse xenografted with human NCI-H1975 cells assessed as morphological change in lung at 0.2 mg/kg administered ip, qd for 2 weeks; details: in vivo, 336 h
[29] = Toxicity in BALB/c nude mouse xenografted with human NCI-H1975 cells assessed as morphological change in heart at 0.2 mg/kg administered ip, qd for 2 weeks; details: in vivo, 336 h
[30] = Toxicity in BALB/c nude mouse xenografted with human NCI-H1975 cells assessed as morphological change in liver at 0.2 mg/kg administered ip, qd for 2 weeks; details: in vivo, 336 h
[31] = Toxicity in BALB/c nude mouse xenografted with human NCI-H1975 cells assessed as decreased spermatogenic cells at 0.2 mg/kg administered ip, qd for 2 weeks; details: in vivo, 336 h
[32] = Toxicity in BALB/c nude mouse xenografted with human NCI-H1975 cells assessed as morphological change in kidney at 0.2 mg/kg administered ip, qd for 2 weeks; details: in vivo, 336 h
[33] = Toxicity in BALB/c nude mouse xenografted with human NCI-H1975 cells assessed as irregular spermatogenic tubules at 0.2 mg/kg administered ip, qd for 2 weeks; details: in vivo, 336 h
[34] = Toxicity in BALB/c nude mouse xenografted with human NCI-H1975 cells assessed as reduction of cytoplasmic nuclei at 0.2 mg/kg administered ip, qd for 2 weeks; details: in vivo, 336 h
[35] = Toxicity in BALB/c nude mouse xenografted with human NCI-H1975 cells assessed as reduction of cytoplasmic vacuoles at 0.2 mg/kg administered ip, qd for 2 weeks; details: in vivo, 336 h
[36] = test system: NCI-H1975; experiment: Antitumor activity against human NCI-H1975 cells xenografted in BALB/c nude mouse assessed as tumor growth inhibition at 0.2 mg/kg, ip, qd for 2 weeks relative to control; details: NCI-H1975, 336 h, read-out: TGI
[37] = Toxicity in BALB/c nude mouse xenografted with human NCI-H1975 cells assessed as degeneration of inter tube connective tissue at 0.2 mg/kg administered ip, qd for 2 weeks; details: in vivo, 336 h

CC(=O)O[C@H]1C(=O)[C@@]2(C)[C@H]([C@H](OC(=O)c3ccccc3)[C@]3(O)C[C@H](OC(=O)[C@H](O)[C@@H](NC(=O)c4ccccc4)c4ccccc4)C(C)=C1C3(C)C)[C@]1(OC(C)=O)CO[C@@H]1C[C@@H]2O [PACLITAXEL]
inhibition in vivo at 15 mg/kg [1]: 56.9%

CC(C)[C@]12O[C@H]1[C@@H]1O[C@]13[C@]1(O[C@H]1C[C@H]1C4=C(CC[C@@]13C)C(=O)OC4)[C@@H]2O [TRIPTOLIDE]
logD [2]: -0.56
IC50 [3]: 0.163 µM
IC50 [4]: 0.051 µM
IC50 [5]: 0.046 µM
IC50 [6]: 0.047 µM
IC50 [7]: 0.014 µM
IC50 [8]: 0.002 µM
IC50 at 72 h [9]: 0.044 µM
IC50 at 72 h [10]: 0.016 µM
IC50 at 72 h [11]: 0.027 µM
Activity [12]: Active
viability at 0.01 µM [13]: 87.8%
Activity [14]: 6.84%
Activity [15]: 3.17%
Activity [16]: 2.2%
viability at 0.1 µM [17]: 29.5%
Activity [18]: 42.2%
Activity [19]: 24.4%
Activity [20]: 3.85%
viability at 1 µM [21]: 25.1%
Activity [22]: 56.8%
Activity [23]: 5.7%
Activity [24]: 2.34%
Activity [25]: Active
Activity [26]: Active
Stability [27]: Unstable
Activity [28]: Non-Toxic
Activity [29]: Non-Toxic
Activity [30]: Non-Toxic
Activity [31]: Toxic
Activity [32]: Non-Toxic
Activity [33]: Toxic
Activity [34]: Toxic
Activity [35]: Toxic
inhibition in vivo at 0.2 mg/kg [36]: 28.6%
Activity [37]: Toxic

CC(C)[C@]12O[C@H]1[C@@H]1O[C@]13[C@]1(O[C@H]1C[C@H]1C4=C(CC[C@@]13C)C(=O)OC4)[C@@H]2OC(=O)CCC(=O)O[C@H]1O[C@H](CO)[C@@H](O)[C@H](O)[C@H]1O
IC50 [3]: 3.85 µM
IC50 [4]: 4.42 µM
IC50 [5]: 1.9 µM
IC50 [6]: 5.37 µM
IC50 [7]: 4.08 µM
IC50 [8]: 3.42 µM
IC50 at 72 h [9]: 5.68 µM
IC50 at 72 h [10]: 2.15 µM
IC50 at 72 h [11]: 4.29 µM

CC(C)[C@]12O[C@H]1[C@@H]1O[C@]13[C@]1(O[C@H]1C[C@H]1C4=C(CC[C@@]13C)C(=O)OC4)[C@@H]2OC(=O)CCC(=O)O[C@H]1[C@H](O)[C@@H](CO)OC(O)[C@@H]1O (stereo not given in full)
logD [2]: -0.772
IC50 [3]: 2.55 µM
IC50 [4]: 2.43 µM
IC50 [5]: 2.71 µM
IC50 [6]: 5.18 µM
IC50 [7]: 1.63 µM
IC50 [8]: 2.21 µM
IC50 at 72 h [9]: 4.93 µM
IC50 at 72 h [10]: 1.38 µM
IC50 at 72 h [11]: 4.83 µM

CC(C)[C@]12O[C@H]1[C@@H]1O[C@]13[C@]1(O[C@H]1C[C@H]1C4=C(CC[C@@]13C)C(=O)OC4)[C@@H]2OC(=O)CCC(=O)O[C@H]1[C@H](O)[C@@H](O)C(O)O[C@@H]1CO (stereo not given in full)
logD [2]: -0.331
IC50 [3]: 11 µM
IC50 [4]: 5.61 µM
IC50 [5]: 4.47 µM
IC50 [6]: 4.08 µM
IC50 [7]: 3.06 µM
IC50 [8]: 2.51 µM
IC50 at 72 h [9]: 2.36 µM
IC50 at 72 h [10]: 1.8 µM
IC50 at 72 h [11]: 4.75 µM

CC(C)[C@]12O[C@H]1[C@@H]1O[C@]13[C@]1(O[C@H]1C[C@H]1C4=C(CC[C@@]13C)C(=O)OC4)[C@@H]2OC(=O)CCC(=O)OC[C@H]1OC(O)[C@H](O)[C@@H](O)[C@@H]1O (stereo not given in full)
IC50 [3]: 5.2 µM
IC50 [4]: 6.62 µM
IC50 [5]: 2.28 µM
IC50 [6]: 4.28 µM
IC50 [7]: 1.07 µM
IC50 [8]: 1.14 µM
IC50 at 72 h [9]: 2.02 µM
IC50 at 72 h [10]: 1.42 µM
IC50 at 72 h [11]: 3.9 µM

CC(C)[C@]12O[C@H]1[C@@H]1O[C@]13[C@]1(O[C@H]1C[C@H]1C4=C(CC[C@@]13C)C(=O)OC4)[C@@H]2OC(=O)CCC(=O)O[C@@H]1O[C@H](CO)[C@@H](O)[C@H](O)[C@H]1O
logD [2]: -0.558
IC50 [3]: 5.51 µM
IC50 [4]: 2.28 µM
IC50 [5]: 2.35 µM
IC50 [6]: 2.89 µM
IC50 [7]: 2.72 µM
IC50 [8]: 1.86 µM
IC50 at 72 h [9]: 8.14 µM
IC50 at 72 h [10]: 1.38 µM
IC50 at 72 h [11]: 1.63 µM
